Active and inactive are the calls of the source. The calls are words filed in the database; no cut-off is given here.
Experiments:
Rattus norvegicus [1] = experiment: In vivo neurogenic activity in Sprague-Dawley rat neural progenitor cells at 2.2 mg/kg, ip qd pretreated for 28 days followed by BrdU addition at 2 hrs interval for twice on day 29 measured after 24 hrs by BrdU incorporation assay; type: functional, organism-based
Summary of the method: (§1)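 Male SD rats aged 10 weeks, acclimatized 7 days (11 weeks old at start), dosed ip once daily for 28 days with compound in soybean oil containing 10% ethanol; vehicle group received 10% ethanol in oil. On day 29, BrdU in saline given twice at 100 mg/kg, 2 h apart. Rats sacrificed 24 h after the last BrdU. BrdU+ cells in SGZ-GCL counted by DAB immunostaining of 30 µm cryosections; n = 8; mean ± SEM.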

[2] = Cytotoxicity against human SH-SY5Y cells assessed as cell survival at 500 uM after 24 hrs by MTT assay relative to control; type: cell-based; conditions: read-out: Survival
Summary of the method: (§2)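 SH-SY5Y human neuroblastoma cells seeded at 5 × 10⁴ cells/mL, incubated 24 h at 37 °C, then exposed to compounds at final concentrations of […] for 24 h. MTT added for a further 4 h at 37 °C. Absorbance read at 570 nm and reported as percent viability. Five parallel samples per condition.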

[3] = Cytotoxicity against human SH-SY5Y cells assessed as cell survival at 100 uM after 24 hrs by MTT assay relative to control; type: cell-based; conditions: read-out: Survival; summary of the method: as §2
[4] = Cytotoxicity against human SH-SY5Y cells assessed as cell survival at 1000 uM after 24 hrs by MTT assay relative to control; type: cell-based; conditions: read-out: Survival; summary of the method: as §2
[5] = Drug uptake in mouse brain at 20 mg/kg, po via gavage by HPLC-MS/MS analysis; type: ADME, organism-based; conditions: in vivo, read-out: Drug uptake
Rattus norvegicus [6] = experiment: In vivo neurogenic activity in Sprague-Dawley rat neural progenitor cells at 4 mg/kg, ip qd pretreated for 28 days followed by BrdU addition at 2 hrs interval for twice on day 29 measured after 24 hrs by BrdU incorporation assay relative to control; type: functional; summary of the method: as §1
Rattus norvegicus [7] = experiment: In vivo neurogenic activity in Sprague-Dawley rat neural progenitor cells at 0.5 mg/kg, ip qd pretreated for 28 days followed by BrdU addition at 2 hrs interval for twice on day 29 measured after 24 hrs by BrdU incorporation assay; type: functional, organism-based
Summary of the method: (§3)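 Eleven-week-old SD male rats were dosed ip daily for 28 days in soybean oil with 10% ethanol, against a vehicle control. On day 29 BrdU 100 mg/kg was given twice, 2 h apart, and rats were sacrificed 24 h later. Sections were treated with HCl denaturation, BrdU antibody at 1:500 at 4 °C overnight and DAB detection. BrdU+ cells in the SGZ-GCL were counted, mean ± SEM, n = 8.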

Rattus norvegicus [8] = experiment: In vivo neurogenic activity in Sprague-Dawley rat neural progenitor cells at 0.5 to 4 mg/kg, ip qd pretreated for 28 days followed by BrdU addition at 2 hrs interval for twice on day 29 measured after 24 hrs by BrdU incorporation assay; type: functional, organism-based; summary of the method: as §3
Rattus norvegicus [9] = experiment: Downregulation of AKT phosphorylation in Sprague-Dawley rat adult hippocampus at 0.5 to 4 mg/kg, ip qd preincubated for 28 days followed by BrdU addition at 2 hrs interval for twice on day 29 measured at 24 hrs post BrdU pulse by immunoblot assay; type: functional, organism-based; conditions: in the assay text read “Upregulation” for “Downregulation”
Summary of the method: (§4)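 Male SD rats (received at 10 weeks, acclimatized 7 days) were dosed ip once daily for 28 days. The compounds were given in soybean oil with 10% ethanol, and the vehicle group received 10% ethanol in oil. BrdU was given 100 mg/kg twice, 2 h apart, on day 29. Hippocampal tissue was taken 24 h or 28 days later. Lysates were made in RIPA with protease inhibitors and run on 12% SDS-PAGE. Akt, pAkt, ERK1/2 and pERK1/2 were immunoblotted and read by densitometry against GAPDH, normalized to vehicle = 1.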

Rattus norvegicus [10] = experiment: Effect on AKT expression in Sprague-Dawley rat adult hippocampus at 0.5 to 4 mg/kg, ip qd preincubated for 28 days followed by BrdU addition at 2 hrs interval for twice on day 29 measured at 24 hrs post BrdU pulse by immunoblot assay; type: functional, organism-based; summary of the method: as §4
Rattus norvegicus [11] = experiment: Downregulation of ERK phosphorylation in Sprague-Dawley rat adult hippocampus at 0.05 to 0.5 mg/kg, ip qd preincubated for 28 days followed by BrdU addition at 2 hrs interval for twice on day 29 measured at 28 days post BrdU pulse by immunoblot assay; type: functional, organism-based; summary of the method: as §4
Rattus norvegicus [12] = experiment: Downregulation of ERK phosphorylation in Sprague-Dawley rat adult hippocampus at 0.5 to 4 mg/kg, ip qd preincubated for 28 days followed by BrdU addition at 2 hrs interval for twice on day 29 measured at 24 hrs post BrdU pulse by immunoblot assay; type: functional, organism-based; conditions: in the assay text read “Upregulation” for “Downregulation”; summary of the method: as §4
Rattus norvegicus [13] = experiment: In vivo neurogenic activity in Sprague-Dawley rat adult hippocampal at 0.05 mg/kg, ip qd preincubated for 28 days followed by BrdU addition at 2 hrs interval for twice at day 29 measured at 28 days post last dose by NeuN/BrdU double staining based immunohistochemistry assay relative to control; type: functional
Summary of the method: (§5)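 SD male rats, 11 weeks old, were given compound ip daily for 28 days in 10% ethanol/soybean oil. On day 29 they received BrdU 100 mg/kg ip twice, 2 h apart, and were perfused 28 days after the last BrdU. Fixed 30 µm cryosections were co-stained for BrdU and NeuN by fluorescence. BrdU+ cells and the BrdU+NeuN+/BrdU+ fraction were counted against vehicle, mean ± SEM, n = 8.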

Rattus norvegicus [14] = experiment: In vivo neurogenic activity in Sprague-Dawley rat adult hippocampal at 0.5 mg/kg, ip qd preincubated for 28 days followed by BrdU addition at 2 hrs interval for twice at day 29 measured at 28 days post last dose by NeuN/BrdU double staining based immunohistochemistry assay relative to control; type: functional; summary of the method: as §5
Rattus norvegicus [15] = experiment: Downregulation of AKT phosphorylation in Sprague-Dawley rat adult hippocampus at 0.05 to 0.5 mg/kg, ip qd preincubated for 28 days followed by BrdU addition at 2 hrs interval for twice on day 29 measured at 28 days post BrdU pulse by immunoblot assay; type: functional, organism-based; summary of the method: as §4
Rattus norvegicus [16] = experiment: Effect on ERK expression in Sprague-Dawley rat adult hippocampus at 0.05 to 0.5 mg/kg, ip qd preincubated for 28 days followed by BrdU addition at 2 hrs interval for twice on day 29 measured at 28 days post BrdU pulse by immunoblot assay; type: functional, organism-based; summary of the method: as §4
Rattus norvegicus [17] = experiment: Effect on AKT expression in Sprague-Dawley rat adult hippocampus at 0.05 to 0.5 mg/kg, ip qd preincubated for 28 days followed by BrdU addition at 2 hrs interval for twice on day 29 measured at 28 days post BrdU pulse by immunoblot assay; type: functional, organism-based; summary of the method: as §4
Rattus norvegicus [18] = experiment: Effect on ERK expression in Sprague-Dawley rat adult hippocampus at 0.5 to 4 mg/kg, ip qd preincubated for 28 days followed by BrdU addition at 2 hrs interval for twice on day 29 measured at 24 hrs post BrdU pulse by immunoblot assay; type: functional, organism-based; summary of the method: as §4
Rattus norvegicus [19] = experiment: Downregulation of ERK phosphorylation in Sprague-Dawley rat adult hippocampus at 2 to 20 mg/kg, ip qd preincubated for 28 days followed by BrdU addition at 2 hrs interval for twice on day 29 measured at 28 days post BrdU pulse by immunoblot assay; type: functional, organism-based; summary of the method: as §4
Rattus norvegicus [20] = experiment: (§6) In vivo neurogenic activity in Sprague-Dawley rat neural progenitor cells assessed as differentiation of new born NPCs to mature functional neurons at 20 mg/kg, ip qd preincubated for 28 days followed by BrdU addition at 2 hrs interval for twice on day 29 measured at 28 days post BrdU pulse by NeuN/BrdU double staining based assay relative to control; summary of the method: as §5
Rattus norvegicus [21] = experiment: Downregulation of ERK phosphorylation in Sprague-Dawley rat adult hippocampus at 2.2 to 4 mg/kg, ip qd preincubated for 28 days followed by BrdU addition at 2 hrs interval for twice on day 29 measured at 24 hrs post BrdU pulse by immunoblot assay; type: functional, organism-based; conditions: in the assay text read “Upregulation” for “Downregulation”; summary of the method: as §4
Rattus norvegicus [22] = experiment: Effect on ERK expression in Sprague-Dawley rat adult hippocampus at 2 to 20 mg/kg, ip qd preincubated for 28 days followed by BrdU addition at 2 hrs interval for twice on day 29 measured at 28 days post BrdU pulse by immunoblot assay; type: functional, organism-based; summary of the method: as §4
Rattus norvegicus [23] = experiment: Effect on AKT expression in Sprague-Dawley rat adult hippocampus at 2.2 to 4 mg/kg, ip qd preincubated for 28 days followed by BrdU addition at 2 hrs interval for twice on day 29 measured at 24 hrs post BrdU pulse by immunoblot assay; type: functional, organism-based; summary of the method: as §4
Rattus norvegicus [24] = experiment: as §6, with “2” for “20”; summary of the method: as §5
Rattus norvegicus [25] = experiment: In vivo neurogenic activity in Sprague-Dawley rat neural progenitor cells at 2 mg/kg, ip qd preincubated for 28 days followed by BrdU addition at 2 hrs interval for twice on day 29 measured at 28 days post BrdU pulse by BrdU double staining based assay relative to control; type: functional; summary of the method: as §5
Rattus norvegicus [26] = experiment: Downregulation of AKT phosphorylation in Sprague-Dawley rat adult hippocampus at 2 to 20 mg/kg, ip qd preincubated for 28 days followed by BrdU addition at 2 hrs interval for twice on day 29 measured at 28 days post BrdU pulse by immunoblot assay; type: functional, organism-based; summary of the method: as §4
Rattus norvegicus [27] = experiment: Effect on AKT expression in Sprague-Dawley rat adult hippocampus at 2 to 20 mg/kg, ip qd preincubated for 28 days followed by BrdU addition at 2 hrs interval for twice on day 29 measured at 28 days post BrdU pulse by immunoblot assay; type: functional, organism-based; summary of the method: as §4
Rattus norvegicus [28] = experiment: as §6, with “4” for “20”; summary of the method: as §5
Rattus norvegicus [29] = experiment: Downregulation of AKT phosphorylation in Sprague-Dawley rat adult hippocampus at 2.2 to 4 mg/kg, ip qd preincubated for 28 days followed by BrdU addition at 2 hrs interval for twice on day 29 measured at 24 hrs post BrdU pulse by immunoblot assay; type: functional, organism-based; conditions: in the assay text read “Upregulation” for “Downregulation”; summary of the method: as §4
Rattus norvegicus [30] = experiment: Effect on ERK expression in Sprague-Dawley rat adult hippocampus at 2.2 to 4 mg/kg, ip qd preincubated for 28 days followed by BrdU addition at 2 hrs interval for twice on day 29 measured at 24 hrs post BrdU pulse by immunoblot assay; type: functional, organism-based; summary of the method: as §4

Structure (SMILES) | Activity (Rattus norvegicus [1]) | viability at 24 h, 500 µM [2] [%] | viability at 24 h, 100 µM [3] [%] | viability at 24 h, 1000 µM [4] [%] | other results
COc1ccc(/C=C/c2ccc(NC(C)=O)cc2)cc1OC | inactive | 56.5 | 68 | 31.3 | 
COc1cccc(NCC(F)Cn2c3ccc(Br)cc3c3cc(Br)ccc32)c1 (stereo not given) |  |  |  |  | concentration [5]: 0.9 µM
CCC(=O)Nc1ccc(/C=C/c2ccc3c(c2)OCO3)cc1 | Active | 80.6 | 85.9 | 61.5 | 
COc1cc(/C=C/c2ccc(OC(C)=O)cc2)cc(OC)c1 |  | 13.9 | 6.48 | 6.75 | Activity (Rattus norvegicus [6]): Active; Activity (Rattus norvegicus [7]): inactive
Oc1ccc(/C=C/c2ccc3c(c2)OCO3)cc1 | inactive | 20.1 | 39.5 | 14.4 | 
O=C(Nc1ccc(/C=C/c2ccc3c(c2)OCO3)cc1)C1CC1 |  | 97.3 | 98.9 | 85.3 | fold change (FC) (Rattus norvegicus [6]): 2.2 - 3.5; Activity (Rattus norvegicus [8]): Active
O=C(Nc1ccc(/C=C/c2ccc3c(c2)OCO3)cc1)c1ccccc1 |  | 99.3 | 98.6 | 85 | Activity (Rattus norvegicus [9]): Active; Activity (Rattus norvegicus [10]): Active; fold change (FC) (Rattus norvegicus [6]): 2.2 - 3.5; Activity (Rattus norvegicus [11]): Active; Activity (Rattus norvegicus [12]): Active; fold change (FC) (Rattus norvegicus [13]): 1.6; fold change (FC) (Rattus norvegicus [14]): 3.2; Activity (Rattus norvegicus [15]): Active; Activity (Rattus norvegicus [16]): Active; Activity (Rattus norvegicus [8]): Active; Activity (Rattus norvegicus [17]): Active; Activity (Rattus norvegicus [18]): Active
CC(=O)Nc1cccc(C#Cc2ccc3c(c2)OCO3)c1 | inactive | 62.9 | 70.6 | 55.3 | 
CC(=O)Oc1ccc(/C=C/c2ccc3c(c2)OCO3)cc1 | inactive | 21.3 | 84.5 | 17.8 | 
CS(=O)(=O)Nc1ccc(/C=C/c2ccc3c(c2)OCO3)cc1 |  | 68.9 | 72.5 | 62.3 | fold change (FC) (Rattus norvegicus [6]): 2.2 - 3.5; Activity (Rattus norvegicus [8]): Active
COc1ccc(C#Cc2ccc3c(c2)OCO3)cc1 | inactive | 69.1 | 75.9 | 63.8 | 
CC(C)C(=O)Nc1ccc(/C=C/c2ccc3c(c2)OCO3)cc1 |  | 48.4 | 50.9 | 42 | fold change (FC) (Rattus norvegicus [6]): 2.2 - 3.5; Activity (Rattus norvegicus [8]): Active
CC(=O)Nc1ccc(/C=C/c2ccc3c(c2)OCO3)cc1 | Active | 91.9 | 97 | 80.4 | Activity (Rattus norvegicus [19]): Active; fold change (FC) (Rattus norvegicus [20]): 2.3; Activity (Rattus norvegicus [6]): Active; Activity (Rattus norvegicus [21]): Active; Activity (Rattus norvegicus [22]): Active; Activity (Rattus norvegicus [23]): Active; fold change (FC) (Rattus norvegicus [24]): 4.6; fold change (FC) (Rattus norvegicus [25]): 4.2; Activity (Rattus norvegicus [26]): Active; Activity (Rattus norvegicus [27]): Active; fold change (FC) (Rattus norvegicus [28]): 3.1; Activity (Rattus norvegicus [29]): Active; Activity (Rattus norvegicus [30]): Active
COc1ccc(OCC#Cc2ccc3c(c2)OCO3)cc1 | Active | 79.7 | 44.1 | 36.3 | 
CC(=O)Nc1ccc(CCc2ccc3c(c2)OCO3)cc1 | inactive | 79.4 | 90.3 | 68.8 | 
